Screening data (PubChem BioAssay)
TRPC6 inh = mouse TRPC6 channel inhibitors, primary screen, cell-based, HEK293, membrane potential dye | Short transient receptor potential channel 6 (Mus musculus), Q61143 | ACh-evoked depolarization; hits give low values | B-score at 10 µM | 310,000 compounds, 1.1% hits | AID 2553, 2010;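 active means B-score under library mean minus 3 SD, initial fluorescence not abnormally high, positive integrated signal ratio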;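 further: B-score derived from integrated fluorescence ratio over the kinetic read; more negative B-score means stronger inhibition of depolarization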
TRPC4 act = activators of mouse TRPC4 channel, primary screen, Fluo4 calcium, HEK293 TRPC4beta/mu-opioid cells; Fluo4 calcium fluorescence; hits give high values; B-score at 10 µM; 310,000 compounds, 0.49% hits;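 active means B-score above 5 SD of library B-scores, and initial fluorescence ratio not above library mean plus 5 SD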;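 further: positive B-score marks a calcium rise read as TRPC4 activation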
Target sequence (Q9QUQ5 whole entry, looked up): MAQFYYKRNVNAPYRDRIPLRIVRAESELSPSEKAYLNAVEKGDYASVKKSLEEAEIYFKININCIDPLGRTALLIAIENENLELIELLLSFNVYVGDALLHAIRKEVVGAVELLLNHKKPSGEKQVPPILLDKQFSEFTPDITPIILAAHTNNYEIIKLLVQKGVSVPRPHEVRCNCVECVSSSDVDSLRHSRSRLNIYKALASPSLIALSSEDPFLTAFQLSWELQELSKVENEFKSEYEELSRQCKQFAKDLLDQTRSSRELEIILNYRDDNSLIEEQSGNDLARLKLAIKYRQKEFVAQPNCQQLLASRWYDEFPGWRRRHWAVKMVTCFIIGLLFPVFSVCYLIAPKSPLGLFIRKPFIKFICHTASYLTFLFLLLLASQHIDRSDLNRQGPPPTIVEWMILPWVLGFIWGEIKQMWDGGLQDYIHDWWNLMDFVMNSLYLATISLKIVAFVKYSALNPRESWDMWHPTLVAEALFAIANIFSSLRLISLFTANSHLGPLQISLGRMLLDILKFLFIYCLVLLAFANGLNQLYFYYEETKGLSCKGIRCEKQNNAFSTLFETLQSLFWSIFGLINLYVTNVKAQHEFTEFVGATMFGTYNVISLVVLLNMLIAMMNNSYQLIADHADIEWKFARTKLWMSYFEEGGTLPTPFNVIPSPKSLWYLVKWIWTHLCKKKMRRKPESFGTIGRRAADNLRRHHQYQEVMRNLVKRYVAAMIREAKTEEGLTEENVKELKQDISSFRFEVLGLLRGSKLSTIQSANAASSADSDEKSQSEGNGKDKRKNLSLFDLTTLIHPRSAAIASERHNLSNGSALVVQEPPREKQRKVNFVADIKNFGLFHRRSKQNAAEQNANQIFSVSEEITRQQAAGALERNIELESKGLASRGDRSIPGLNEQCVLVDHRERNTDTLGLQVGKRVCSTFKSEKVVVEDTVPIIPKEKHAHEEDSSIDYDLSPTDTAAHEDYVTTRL
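Material: TRPC4beta and mu-opioid receptor HEK293 stable cells | Incubation: 45 min room-temperature Fluo4 loading, 110 s read | Detection: Kinetic Fluo4 calcium fluorescence | Measure: Integrated baseline-normalised fluorescence ratio, converted to per-well B score | Benchmarks: Low control buffer alone, high control maximal DAMGO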
TRPC6 act = mouse TRPC6 channel activators, primary screen, cell-based, HEK293, membrane potential dye; Short transient receptor potential channel 6 (Mus musculus), Q61143; HEK293-TRPC6 membrane potential dye fluorescence; hits give high values; B-score at 10 µM; 310,000 compounds, 0.13% hits; AID 2550, 2010;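 active means B-score of the integrated fluorescence ratio above library mean plus 3 SD, and starting fluorescence ratio within library mean plus 5 SD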;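 further: higher score means more depolarization so channel activation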
TRPC4 inh = inhibitors of mouse TRPC4 channel, primary screen, Fluo4 calcium, HEK293 TRPC4beta/mu-opioid cells | Short transient receptor potential channel 4 (Mus musculus), Q9QUQ5 | DAMGO-evoked Fluo4 calcium flux; hits give low values | B-score at 10 µM | 300,000 compounds, 0.39% hits | AID 2247, 2010;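 active means B-score over 3 SD under the library average, no early fluorescence shift, positive overall ratio signal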
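Assay system: TRPC4beta/mu-opioid receptor HEK293 cell line; compound dosing: single concentration per test compound; detection: Fluo4 Ca2+ flux fluorescence; evaluation: per-well B score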
TRPC4 PAM = positive allosteric modulators of TRPC4, primary screen, cell-based, mouse TRPC4beta, HEK293 mu-opioid, Fluo-4 calcium; Short transient receptor potential channel 4 (Mus musculus), Q9QUQ5; DAMGO EC20, Fluo-4 Ca2+ flux; hits give high values; B-score at 10 µM; 310,000 compounds, 0.42% hits; AID 2227, 2009;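 active means B-score of calcium response area above 5 SD of library B-scores, with initial fluorescence ratio within 5 SD of library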;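 further: B-score of integrated fluorescence ratio over time as area under calcium response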
TRPC4 spec 2 = mouse TRPC4 off-target activity of TRPC6 inhibitors, second screen | 920 compounds, 42% hits | inhibition, % at 10 µM | HEK293 TRPC4/MOR, membrane potential dye fluorescence; channel activated by saturating DAMGO dose | shares compounds with TRPC6 inh;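 active means compounds whose fluorescence signal differed from control wells by over 3 SD, either direction, in both duplicate plates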
TRPC4 spec = mouse TRPC4 modulation by TRPC6 hits, confirmation, selectivity assay for TRPC6 inhibitor project, cell-based, HEK293 TRPC4/mu-opioid, membrane potential dye; shares compounds with TRPC6 inh; membrane potential fluorescence; activity change, negative = inhibition, % at 10 µM; 920 compounds, 61% hits;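 active means rise or fall in signal beyond 3 SD of buffer-only wells in both replicate plates, either sign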;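 further: integrated kinetic ratio of fluorescence range over baseline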
HEK293 MPD ctr 2-1 = nonspecific membrane potential effects, parental HEK293, confirmation, counter-screen for TRPC6 inhibitor project, cell-based, second counter screen; shares compounds with TRPC6 inh; parental HEK293 membrane potential dye fluorescence; maximal acetylcholine challenge after compound addition; signal change vs control, % at 10 µM; 920 compounds, 31% hits;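 active means membrane potential signal moving either way by over 3 SD of the maximum-effect control, in both duplicate plates, meaning non-specific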
HEK293 MPD ctr-1 = membrane potential modulation in parental HEK293, confirmation, counter-screen for TRPC6 inhibitor project, cell-based. shares compounds with TRPC6 inh. parental HEK293 membrane potential dye fluorescence. membrane potential signal change, % at 10 µM. 920 compounds, 60% hits;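 active means membrane potential signal shifting up or down by more than 3 SD of buffer-only wells, on both duplicate plates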
HEK293 MPD ctr-2 = parental HEK293 membrane potential modulation, confirmation, counter-screen for TRPC6 modulator project, cell-based; 2,400 compounds, 51% hits; membrane potential signal change, % at 10 µM; shares compounds with TRPC6 inh; membrane potential dye fluorescence;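 active means membrane potential signal moves up or down beyond 5 SD from buffer-only wells, on both duplicate plates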
HEK293 MPD ctr 2-2 = parental HEK293 nonspecific activity of TRPC6 modulators, second screen; shares compounds with TRPC6 inh; membrane potential dye fluorescence; after compound, maximal acetylcholine stimulation; inhibition, % at 10 µM; 2,400 compounds, 14% hits;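 active means membrane potential signal drops by more than 5 SD from the mean control signal, in both duplicate plates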;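 further: plate controls were acetylcholine ECmax control wells for no effect and buffer only wells for full effect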
TRPC4/MOR mod = TRPC4 modulation by TRPC6 hit compounds, confirmation, selectivity assay for TRPC6 modulator project, cell-based, HEK293 TRPC4/mu-opioid, membrane potential dye, mouse. shares compounds with TRPC6 inh. membrane potential fluorescence. percent change from control (negative = decrease, positive = increase), % at 10 µM. 2,400 compounds, 69% hits;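 active means membrane potential signal moved up or down beyond 5 SD of buffer control wells, in both duplicate plates, actives on both sides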;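 further: plate controls were assay buffer wells for no effect and DAMGO maximal-effect wells for full effect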
TRPC4/MOR inh 2 = second selectivity test of TRPC6 modulators against mouse TRPC4; shares compounds with TRPC6 inh; HEK293 TRPC4/mu-opioid, membrane potential dye fluorescence; stimulated with maximal-effect DAMGO; inhibition, % at 10 µM; 2,400 compounds, 55% hits;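 active means drop in membrane potential signal beyond 5 SD of the control wells in both duplicate plates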;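 further: TRPC4 counter screen for TRPC6 hits run under conditions tuned for TRPC6 not TRPC4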
TRPC6 inh conf = mouse TRPC6 channel inhibitors, confirmation, HEK293 cells, membrane potential dye, duplicate; shares compounds with TRPC6 inh; ACh-evoked depolarization; inhibition, % at 10 µM; 3,300 compounds, 43% hits; AID 488960, 2010;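 active means fluorescence ratio falls more than 5 SD below the full-stimulation control mean, in both duplicate runs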;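 further: integrated fluorescence ratio of peak minus minimum over baseline after agonist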
TRPC6 act conf = mouse TRPC6 channel activators, confirmation, HEK293 cells, membrane potential dye, duplicate; shares compounds with TRPC6 inh; activation, % at 10 µM; 2,800 compounds, 11% hits; HEK293-TRPC6 membrane potential dye fluorescence, FDSS;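 active means ratio signal rise beyond 5 SD above unstimulated control wells' mean, seen in both duplicate runs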;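 further: plate controls were buffer EC0 wells for no effect and acetylcholine ECmax response for full effect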
An asterisk follows results filed as active; i = inactive; nt = no result given; + = active, no number. Sampled rows, rich in hits. Any-hit rate of the full collection: about 2.3%.

SMILES	TRPC6 inh	TRPC4 act	TRPC6 act	TRPC4 inh	TRPC4 PAM	HEK293 MPD ctr-2	HEK293 MPD ctr 2-2	TRPC4/MOR mod	TRPC4/MOR inh 2	TRPC6 inh conf	TRPC6 act conf	others
Oc1ccc(O)c(/C(=N/Nc2ccccc2)c2ccccc2)c1	i	i	i	i	i	nt	nt	nt	nt	nt	nt
CCN1CCN(c2nc3ccccc3nc2C(C#N)C(=O)OCc2ccccc2)CC1 (stereo not given)	-7.28*	i	i	i	i	nt	nt	nt	nt	i	i	TRPC4 spec 2=40.5%*;TRPC4 spec=-19.2%*;HEK293 MPD ctr 2-1=i;HEK293 MPD ctr-1=-200.0%*
CC(=O)c1cccc(NS(=O)(=O)c2c(C(=O)N3CCOCC3)c(C)n(C)c2C)c1	i	i	i	i	i	nt	nt	nt	nt	nt	nt
CN(C)CCCN(C(=O)c1cccs1)c1nc2cc3c(cc2s1)OCO3	-9.7*	i	i	-8*	i	i	i	-19.0%*	64.5%*	42.0%*	i
Cc1ccc(-c2ccc(OC(=O)c3ccc(=O)[nH]c3)c(C)c2)cc1	-5.07*	i	i	i	i	i	i	i	i	i	i
COc1ccccc1C1=NOC(Cn2c(NCCOCCO)nc3c2c(=O)n(C)c(=O)n3C)C1 (stereo not given)	i	i	i	i	i	nt	nt	nt	nt	nt	nt
CCc1ccc(CNc2ccc3c(c2)ncn3C)cc1	-6.31*	i	i	i	i	i	i	-14.5%*	61.0%*	37.0%*	i
CN1CCN(c2nc3c(c(=O)[nH]c(=O)n3C)n2CCSc2nnnn2-c2ccccc2)CC1	-8.49*	i	i	i	i	-236.0%*	i	-27.0%*	62.0%*	60.5%*	i
Cc1cc(N2CCN(c3cccc(C(F)(F)F)c3)CC2)n2ncnc2n1	i	i	i	i	i	nt	nt	nt	nt	nt	nt
COc1ccccc1NC(=O)Nc1ccc2c(c1)CCC2	-5.02*	i	i	i	i	i	i	i	i	i	i
CN1CCN(c2ccccc2NC(=O)c2ccc(Br)o2)CC1	-9.64*	i	i	i	i	nt	nt	nt	nt	86.7%*	i	TRPC4 spec 2=28.5%*;TRPC4 spec=i;HEK293 MPD ctr 2-1=i;HEK293 MPD ctr-1=i
O=C(CCC(=O)c1ccc(F)cc1)NC1CCCN(Cc2ccccc2F)C1 (stereo not given)	i	i	i	i	i	nt	nt	nt	nt	nt	nt
CC12CCC(=O)N1C(C(=O)Nc1cc(C(F)(F)F)ccc1N1CCOCC1)CS2 (stereo not given)	-5.48*	i	i	i	i	i	i	i	i	i	i
CCC(C)NC(=O)COCc1cc(-c2ccc3c(c2)OCO3)on1 (stereo not given)	i	i	i	i	i	nt	nt	nt	nt	nt	nt
Cc1cc(C)cc(NC(=O)CCC(=O)Nc2nnc(C(C)C)s2)c1	i	i	i	i	i	nt	nt	nt	nt	nt	nt
CCOC(=O)N1CCN(S(=O)(=O)c2ccc(OCC)c(C)c2)CC1	-9.91*	i	12.2*	i	i	i	i	17.5%*	i	74.0%*	128.5%*
CCCCCCc1ccc(N2C[C@H](CCCCC)[C@@H](CC(=O)NCc3ccc(OC)cc3)C2=O)cc1	i	i	17.1*	i	i	471.5%*	i	84.5%*	i	i	95.0%*
CCOc1cccc2sc(N(CCN(CC)CC)C(=O)c3cccc(N4C(=O)CCC4=O)c3)nc12	i	i	i	i	i	nt	nt	nt	nt	nt	nt
CC1=Nc2ccccc2/C1=C/c1sc(=N)n(-c2nccs2)c1O	i	i	35.6*	i	i	713.5%*	i	110.5%*	i	i	191.5%*
Cc1ccc(S(=O)(=O)N2CCN(S(=O)(=O)N3CCCCCC3)CC2)cc1	i	i	i	i	i	nt	nt	nt	nt	nt	nt
Cc1ccc2nc(N(CCN(C)C)C(=O)c3cc(Cl)sc3Cl)sc2c1	i	i	i	i	i	nt	nt	nt	nt	nt	nt
CCCCc1nnc(NC(=O)CSc2nc(O)c(Cc3ccccc3)c(=O)[nH]2)s1	i	i	i	i	i	nt	nt	nt	nt	nt	nt
COc1ccc(C(=O)/C=C/c2cc(OC)c(O)c(OC)c2)c(F)c1	i	i	17.7*	i	i	287.5%*	i	54.5%*	i	i	108.5%*
CC1CCN(C(=O)c2ccc(COc3ccccc3Cl)o2)CC1	-6.25*	i	i	i	i	121.0%*	i	25.0%*	i	i	i
